Results from ChEMBL document CHEMBL4350958, “Rational Design of Short Peptide Variants by Using Kunitzin-RE, an Amphibian-Derived Bioactivity Peptide, for Acquired Potent Broad-Spectrum Antimicrobial and Improved Therapeutic Potential of Commensalism Coinfection of Pathogens” (J Med Chem, 2019).

How the values were obtained:
Salmonella typhimurium = test: Bactericidal activity against Salmonella typhimurium ATCC 14028 incubated for 24 hrs followed by replating on agar plate and measured after overnight incubation; type: functional, Salmonella enterica subsp. enterica serovar Typhimurium; settings: Salmonella enterica, ATCC 14028, 24 h; read-out: MBC>99.9
Summary of the method: (§1)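 Mid-log bacteria diluted in MHB to (0.5–1) × 10^5 CFU/mL and mixed 1:1 with peptide serially diluted in 0.2% BSA. After 24 h at 37 °C, 50 μL of each mixture was plated on agar and incubated overnight. MBC taken as the lowest concentration killing >99.9% of cells. At least three independent experiments, each with three technical replicates.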

Staphylococcus aureus [1] = test: Antibacterial activity against methicillin-resistant Staphylococcus aureus ATCC 43300 measured after 24 hrs; type: functional; settings: ATCC 43300, 24 h
Summary of the method: (§2)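 Broth microdilution modified from NCCLS. Mid-log bacteria at (0.5–1) × 10^5 CFU mL−1 in MHB, mixed with peptides serially diluted in 0.2% BSA. Incubated 24 h at 37 °C, read at A492. MIC taken as lowest concentration giving 95% growth inhibition. At least three independent experiments, each with three technical replicates.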

[2] = Therapeutic index, ratio of MHC10 for hemolytic activity in human RBC to MIC95 against Candida tropicalis cgmcc2.1975; type: toxicity; settings: human red blood cells (erythrocytes), read-out: TI
Summary of the method: (§3)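 Therapeutic index = MHC divided by MIC. MHC is the lowest concentration giving >10% lysis of human RBC (1 h, 37 °C, 1-128 µM, A576). MIC is 95% growth inhibition by broth microdilution: bacteria in MHB 24 h at 37 °C; Candida in MOPS-buffered RPMI 1640 at (0.5–1) × 10^3 CFU mL−1, 48 h at 28 °C.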

Staphylococcus aureus [3] = test: Antibacterial activity against Staphylococcus aureus ATCC 29213 measured after 18 to 24 hrs in presence of KCl; type: functional
Staphylococcus aureus [4] = test: Antibacterial activity against Staphylococcus aureus ATCC 29213 measured after 18 to 24 hrs in presence of NaCl; type: functional
Candida albicans [5] = test: Antifungal activity against Candida albicans cgmcc2.2086 measured after 48 hrs in presence of MgCl by broth microdilution method; type: functional; settings: cgmcc2.2086, 48 h
Candida albicans [6] = test: Antifungal activity against Candida albicans cgmcc2.2086 measured after 48 hrs in presence of NaCl by broth microdilution method; type: functional; settings: cgmcc2.2086, 48 h
Escherichia coli [7] = test: Antibacterial activity against Escherichia coli ATCC 25922 measured after 18 to 24 hrs in presence of FeCl3; type: functional
[8] = test system: Staphylococcus epidermidis; test: Antibacterial activity against Staphylococcus epidermidis ATCC 12228 measured after 24 hrs; type: functional; settings: ATCC 12228, 24 h
Summary of the method: (§4)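 Broth microdilution adapted from NCCLS. Mid-log bacteria were diluted in MHB to a final (0.5–1) × 10^5 CFU mL−1. Peptides were serially diluted in 0.2% BSA and mixed with an equal volume of cells. After 24 h at 37 °C, MIC was read at A492 as the lowest concentration inhibiting 95% of growth. At least three independent experiments, each with three technical replicates.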

Escherichia coli [9] = test: Antibacterial activity against Escherichia coli K99 measured after 24 hrs; type: functional; settings: K99, 24 h; summary of the method: as §4
[10] = Therapeutic index, ratio of MHC10 for hemolytic activity in human RBC to MIC95 against Candida albicans cgmcc2.2086; type: toxicity; settings: human red blood cells (erythrocytes), read-out: TI; summary of the method: as §3
Staphylococcus aureus [11] = test: Antibacterial activity against Staphylococcus aureus ATCC 25923 measured after 24 hrs; type: functional; settings: ATCC 25923, 24 h; summary of the method: as §2
Escherichia coli [12] = test: Bactericidal activity against Escherichia coli K99 incubated for 24 hrs followed by replating on agar plate and measured after overnight incubation; type: functional; settings: K99, 24 h, read-out: MBC>99.9; summary of the method: as §1
Candida tropicalis = test: Antifungal activity against Candida tropicalis cgmcc2.1975 measured after 48 hrs by broth microdilution method; type: functional; settings: cgmcc2.1975, 48 h
Summary of the method: (§5)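 Modified CLSI M27-A2 microdilution. Yeast colonies were diluted in MOPS-buffered RPMI 1640 to a final (0.5–1) × 10^3 CFU mL−1 and mixed with an equal volume of peptide serially diluted in 0.2% BSA. After 48 h at 28 °C, MIC was read at A492 as the lowest concentration inhibiting 95% of growth. At least three independent experiments, each with three technical replicates.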

Escherichia coli [13] = test: Antibacterial activity against Escherichia coli ATCC 25922 measured after 18 to 24 hrs in presence of NaCl; type: functional
Erythrocyte = test: Hemolytic activity in human RBC measured after 1 hr; type: ADME, cell-based
Summary of the method: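 Fresh healthy-donor human erythrocytes at ~1% (v/v) in PBS pH 7.4, mixed 1:1 with peptide (1–128 µM), 1 h at 37 °C. After centrifugation at 1000×g, supernatant hemoglobin read at 576 nm. Untreated cells set 0% and 0.1% Triton X-100 set 100%. MHC defined as the concentration giving >10% hemolysis. Three or more independent experiments, triplicates.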

[14] = Conformational stability in 50% trifluoro-ethyl alcohol assessed as alpha-helical structural propensity by measuring absorption spectra at minimum dichroic band at 35 uM by CD spectra analysis; type: physicochemical
Summary of the method: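 CD spectra from 190 to 250 nm of peptide at 35 μM in 10 mM PBS, 30 mM SDS micelles or 50% TFE, recorded in a 1.0-mm quartz cell. Ellipticity was converted to mean residue ellipticity. Three independent scans, each averaged over more than 3 runs.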

[15] = Cytotoxicity against mouse RAW264.7 cells assessed as cell viability at 2 to 64 uM measured after 18 to 24 hrs by MTT assay relative to control; type: cell-based; settings: RAW264.7 cells, read-out: Activity
Summary of the method: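 MTT assay: RAW264.7 cells seeded at 1.0–2.0×10^4 per well and exposed to peptide (2–64 µM) for 18–24 h at 37 °C in 5% CO2. MTT (0.5 mg/mL) added for 4 h, formazan dissolved in DMSO, read at 570 nm. At least three independent experiments with triplicate wells.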

Staphylococcus aureus [16] = test: Antibacterial activity against Staphylococcus aureus ATCC 29213 measured after 18 to 24 hrs in presence of ZnCl2; type: functional
Summary of the method: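 MIC broth microdilution (MHB, 0.2% BSA peptide diluent, A492, 95% inhibition) run in the presence of physiological salts at final concentrations of 6 μM NH4Cl or 8 μM ZnCl2. Three independent assays, each with three technical replicates.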

Staphylococcus aureus [17] = test: Antibacterial activity against Staphylococcus aureus ATCC 29213 measured after 18 to 24 hrs in presence of FeCl3; type: functional
Candida parapsilosis = test: Antifungal activity against Candida parapsilosis cgmcc2.3989 measured after 48 hrs by broth microdilution method; type: functional; settings: Lodderomyces parapsilosis, cgmcc2.3989, 48 h; summary of the method: as §5
[18] = Therapeutic index, ratio of MHC10 for hemolytic activity in human RBC to MIC95 against methicillin-resistant Staphylococcus aureus ATCC 43300; type: toxicity; settings: human red blood cells (erythrocytes), read-out: TI; summary of the method: as §3
[19] = Therapeutic index, ratio of MHC10 for hemolytic activity in human RBC to MIC95 against Staphylococcus epidermidis ATCC 12228; type: toxicity; settings: human red blood cells (erythrocytes), read-out: TI; summary of the method: as §3
Staphylococcus aureus [20] = test: Antibacterial activity against Staphylococcus aureus ATCC 29213 measured after 18 to 24 hrs in presence of CaCl2; type: functional
Pseudomonas aeruginosa = test: Antibacterial activity against Pseudomonas aeruginosa ATCC 27853 measured after 24 hrs; type: functional; settings: ATCC 27853, 24 h; summary of the method: as §4

H-AARIILRGRFR-NH2
MBC (Salmonella typhimurium): 8 µM
MIC95 (Staphylococcus aureus [1]): 8 µM
selectivity ratio [2]: 5.04
MIC95 (Staphylococcus aureus [3]): 8 µM
MIC95 (Staphylococcus aureus [4]): > 128 µM
MIC95 (Candida albicans [5]): > 128 µM
MIC95 (Candida albicans [6]): > 128 µM
MIC95 (Escherichia coli [7]): 4 µM
MIC95 [8]: 8 µM
MIC95 (Escherichia coli [9]): 2 µM
selectivity ratio [10]: 5.04
MIC95 (Staphylococcus aureus [11]): 16 µM
MBC (Escherichia coli [12]): 8 µM
MIC95 (Candida tropicalis): 16 µM
MIC95 (Escherichia coli [13]): 64 µM
MHC10 (Erythrocyte): > 128 µM
Activity [14]: 208 to 222 nm
viability at up to 64 µM [15]: 90 to 100%
MIC95 (Staphylococcus aureus [16]): 8 µM
MIC95 (Staphylococcus aureus [17]): 8 µM
MIC95 (Candida parapsilosis): 64 µM
selectivity ratio [18]: 26.9
selectivity ratio [19]: 26.9
MIC95 (Staphylococcus aureus [20]): 64 µM
MIC95 (Pseudomonas aeruginosa): 16 µM

H-AARIILRRRFR-NH2
MBC (Salmonella typhimurium): 64 µM
MIC95 (Staphylococcus aureus [1]): 16 µM
selectivity ratio [2]: 3.17
MIC95 (Staphylococcus aureus [3]): 32 µM
MIC95 (Staphylococcus aureus [4]): 128 µM
MIC95 (Candida albicans [5]): > 128 µM
MIC95 (Candida albicans [6]): > 128 µM
MIC95 (Escherichia coli [7]): 32 µM
MIC95 [8]: 16 µM
MIC95 (Escherichia coli [9]): 8 µM
selectivity ratio [10]: 3.17
MIC95 (Staphylococcus aureus [11]): 32 µM
MBC (Escherichia coli [12]): 16 µM
MIC95 (Candida tropicalis): 64 µM
MIC95 (Escherichia coli [13]): 128 µM
MHC10 (Erythrocyte): > 128 µM
Activity [14]: 208 to 222 nm
viability at up to 64 µM [15]: 90 to 100%
MIC95 (Staphylococcus aureus [16]): 16 µM
MIC95 (Staphylococcus aureus [17]): 16 µM
MIC95 (Candida parapsilosis): 64 µM
selectivity ratio [18]: 13.4
selectivity ratio [19]: 13.4
MIC95 (Staphylococcus aureus [20]): 128 µM
MIC95 (Pseudomonas aeruginosa): > 128 µM
